# Source: ChEMBL document CHEMBL1128288, “7-Azetidinylquinolones as antibacterial agents. 3. Synthesis, properties and structure-activity relationships of the stereoisomers containing a 7-(3-amino-2-methyl-1-azetidinyl) moiety” (J Med Chem, 1995)
# Key:
# Pseudomonas aeruginosa [1] = experiment: In vitro antibacterial activity measured as minimum inhibitory concentration was evaluated on Pseudomonas aeruginosa ATCC 10145 (Pa).; format: functional; conditions: Pseudomonas aeruginosa, ATCC 10145; read-out: MIC
# In short: (§1)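 Serial 2-fold agar dilution in Mueller Hinton medium, run side by side with reference quinolones. Inoculum 10^5 cfu/mL; compound range 0.007–16 µg/mL.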
# Bacillus cereus = experiment: In vitro antibacterial activity measured as minimum inhibitory concentration was evaluated on Bacillus cereus ATCC 11778 (Bc).; format: functional; conditions: Bacillus cereus, ATCC 11778; read-out: MIC; in short: as §1
# [2] = mouse, in vivo, po, 50 mg/kg
# Morganella morganii = experiment: In vitro antibacterial activity measured as minimum inhibitory concentration was evaluated on morganella morganii ATCC 8019 (Mm).; format: functional; conditions: Morganella morganii, ATCC 8019; read-out: MIC; in short: as §1
# Staphylococcus aureus [3] = experiment: In vivo efficacy as ED50 against Staphylococcus aureus HS-93 by oral administration in mice.; format: functional; conditions: Staphylococcus aureus, po; read-out: ED50
# In short: (§2)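 Mice, 4 groups of 10, infected intraperitoneally with slightly more than the LD100 of the organism. A single oral dose was given immediately after infection, with four doses (one per group) chosen from in vitro activity. Survival was scored after one week. ED50 (total dose, mg/kg, protecting 50%) was interpolated among group survival rates.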
# Enterococcus faecalis = experiment: In vitro antibacterial activity measured as minimum inhibitory concentration was evaluated on Streptococcus faecalis ATCC 10541 (Sf).; format: functional; conditions: Enterococcus faecalis, ATCC 10541; read-out: MIC; in short: as §1
# Staphylococcus aureus [4] = experiment: In vitro antibacterial activity measured as minimum inhibitory concentration was evaluated on Staphylococcus aureus ATCC 25178 (Sa).; format: functional; conditions: Staphylococcus aureus, ATCC 25178; read-out: MIC; in short: as §1
# Proteus vulgaris = experiment: In vitro antibacterial activity measured as minimum inhibitory concentration was evaluated on proteus vulgaris ATCC 8427 (Pv).; format: functional; conditions: Proteus vulgaris, ATCC 8427; read-out: MIC; in short: as §1
# Escherichia coli [5] = experiment: In vivo efficacy as ED50 against Escherichia coli HM-42 by oral administration in mice.; format: functional; conditions: Escherichia coli, po; read-out: ED50; in short: as §2
# Escherichia coli [6] = experiment: In vitro antibacterial activity measured as minimum inhibitory concentration, was evaluated on Escherichia coli ATCC 23559(Ec).; format: functional; conditions: Escherichia coli, ATCC 23559; read-out: MIC; in short: as §1
# Enterobacter cloacae = experiment: In vitro antibacterial activity measured as minimum inhibitory concentration, was evaluated on Enterobacter cloacae ATCC 23355 (Ecl).; format: functional; conditions: Enterobacter cloacae, ATCC 23355; read-out: MIC
# Pseudomonas aeruginosa [7] = experiment: In vivo efficacy as ED50 against Pseudomonas aeruginosa HS-116 by oral administration in mice.; format: functional; conditions: Pseudomonas aeruginosa, po; read-out: ED50; in short: as §2
# [8] = system: Staphylococcus epidermidis; experiment: In vitro antibacterial activity measured as minimum inhibitory concentration was evaluated on Staphylococcus epidermidis ATCC 155-1 (Se).; format: functional; conditions: Staphylococcus epidermidis, ATCC 155-1; read-out: MIC; in short: as §1
# Klebsiella pneumoniae = experiment: In vitro antibacterial activity measured as minimum inhibitory concentration was evaluated on klebsiella pneumoniae ATCC 10031 (Kp).; format: functional; conditions: Klebsiella pneumoniae, ATCC 10031; read-out: MIC
# In short: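 Serial 2-fold agar dilution in Mueller Hinton medium, run side by side with reference quinolones.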
# Bacillus subtilis = experiment: In vitro antibacterial activity measured as minimum inhibitory concentration was evaluated on Bacillus subtilis ATCC 6633(Bs).; format: functional; conditions: Bacillus subtilis, ATCC 6633; read-out: MIC; in short: as §1
Structure (SMILES),MIC (Pseudomonas aeruginosa [1]) [µg/mL],MIC (Bacillus cereus) [µg/mL],AUC [2] [ng·h/mL],MIC (Morganella morganii) [µg/mL],ED50 (Staphylococcus aureus [3]) [mg/kg],MIC (Enterococcus faecalis) [µg/mL],MIC (Staphylococcus aureus [4]) [µg/mL],MIC (Proteus vulgaris) [µg/mL],ED50 (Escherichia coli [5]) [mg/kg],MIC (Escherichia coli [6]) [µg/mL],MIC (Enterobacter cloacae) [µg/mL],ED50 (Pseudomonas aeruginosa [7]) [mg/kg],MIC [8] [µg/mL],MIC (Klebsiella pneumoniae) [µg/mL],MIC (Bacillus subtilis) [µg/mL]
C[C@@H]1[C@@H](N)CN1c1c(F)c(N)c2c(=O)c(C(=O)O)cn(C3CC3)c2c1F,0.12,0.015,11400,0.015,11.4,0.12,0.015,0.06,4.1,0.015,0.015,96,0.015,0.015,0.015
"C[C@H]1[C@H](N)CN1c1c(F)cc2c(=O)c(C(=O)O)cn(C3CC3)c2c1F (single isomer, unassigned)",–,–,21800,0.015,3.5,–,0.015,–,1,0.015,0.015,18,0.015,0.015,0.015
CCn1cc(C(=O)O)c(=O)c2cc(F)c(N3C[C@H](N)[C@H]3C)c(F)c21,2,0.25,21000,0.12,5.9,2,0.25,0.5,3.9,0.12,0.12,60,0.25,0.06,0.12
CC1C(N)CN1c1c(F)cc2c(=O)c(C(=O)O)cn(-c3ccc(F)cc3F)c2c1F (centres undefined),1,0.12,–,0.12,10,1,0.12,0.5,2.3,0.06,0.06,61,0.12,0.06,0.06
C[C@@H]1[C@@H](N)CN1c1cc2c(cc1F)c(=O)c(C(=O)O)cn2C1CC1,4,1,2200,0.5,–,2,1,1,–,0.25,0.25,–,1,0.25,0.25
C[C@@H]1[C@@H](N)CN1c1c(F)cc2c(=O)c(C(=O)O)cn(C3CC3)c2c1Cl,4,0.5,–,0.25,19.1,0.25,0.5,0.25,18.4,0.25,0.25,147,0.5,2,0.12
C[C@H]1COc2c(N3CCN(C)CC3)c(F)cc3c(=O)c(C(=O)O)cn1c23.C[C@H]1COc2c(N3CCN(C)CC3)c(F)cc3c(=O)c(C(=O)O)cn1c23.O [LEVOFLOXACIN],0.5,0.25,10200,0.03,14,0.25,0.25,0.5,5,–,0.03,109,0.12,0.03,0.03
"C[C@H]1[C@H](N)CN1c1cc2c(cc1F)c(=O)c(C(=O)O)cn2C1CC1 (single isomer, unassigned)",0.12,0.015,4000,0.015,17,0.12,0.06,–,2.9,0.015,0.015,100,0.06,0.015,0.015
C[C@H]1COc2c(N3CC(C)(N)C3)c(F)cc3c(=O)c(C(=O)O)cn1c23,0.5,0.25,8500,0.015,19.1,0.5,0.25,0.25,6.7,0.015,0.015,121,0.12,0.015,0.015
